Activity calls are given as the source filed them. The rule behind the calls is not given here.
Assays:
[1] = molecular target: T1, Lethal(3)malignant brain tumor-like protein 3 (Homo sapiens) (UniProt Q96JM7); test: Binding affinity to L3MBTL3 in human G401 cells by Western blot based pulldown assay; type: cell-based; settings: G-401
T1 sequence (whole entry): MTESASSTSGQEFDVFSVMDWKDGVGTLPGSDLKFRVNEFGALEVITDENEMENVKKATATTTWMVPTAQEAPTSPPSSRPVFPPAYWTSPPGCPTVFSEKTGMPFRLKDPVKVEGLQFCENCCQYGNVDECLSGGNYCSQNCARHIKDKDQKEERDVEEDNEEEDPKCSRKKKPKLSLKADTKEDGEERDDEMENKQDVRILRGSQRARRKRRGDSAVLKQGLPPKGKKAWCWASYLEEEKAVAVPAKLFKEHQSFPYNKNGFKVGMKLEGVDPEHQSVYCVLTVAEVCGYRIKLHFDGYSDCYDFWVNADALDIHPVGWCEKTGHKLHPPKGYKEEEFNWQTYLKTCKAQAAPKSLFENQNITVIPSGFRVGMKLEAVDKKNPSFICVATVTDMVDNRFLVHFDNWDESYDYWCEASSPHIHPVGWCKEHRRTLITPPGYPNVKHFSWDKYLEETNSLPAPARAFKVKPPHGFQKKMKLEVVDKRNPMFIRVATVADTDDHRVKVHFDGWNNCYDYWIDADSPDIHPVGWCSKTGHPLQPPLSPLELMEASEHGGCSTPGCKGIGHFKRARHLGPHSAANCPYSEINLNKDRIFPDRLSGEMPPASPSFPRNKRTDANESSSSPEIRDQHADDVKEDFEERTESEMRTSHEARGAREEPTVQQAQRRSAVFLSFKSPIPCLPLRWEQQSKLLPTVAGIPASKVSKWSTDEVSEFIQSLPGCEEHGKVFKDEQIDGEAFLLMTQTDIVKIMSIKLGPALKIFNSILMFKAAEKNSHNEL
Outline: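 G-401 lysate made in Tris pH 8.0, 500 mM NaCl, EDTA, 1% Triton, diluted to 150 mM NaCl. […] Streptavidin beads saturated with biotinylated probe (biotin as control), rotated with lysate overnight at 4 °C, washed, eluted; SDS-PAGE and immunoblot for endogenous L3MBTL3.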

[2] = molecular target: T1, Lethal(3)malignant brain tumor-like protein 3 (Homo sapiens); test: Displacement of mero76-UNC1215 from GFP-L3MBTL3 (unknown origin) expressed in HEK293 cells at 1 equivalent dose after 3 hrs by immunofluorescence assay; type: cell-based
Outline: (§1)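 HEK293 cells seeded on coverslips, transfected 24 h later with GFP-L3MBTL3 (N-terminal GFP fusion of full-length protein), then after 16 h loaded with mero76 conjugate (5 μM) for 3 h. Competitor then added at 5 μM or 25 μM (1 or 5 equivalents relative to probe) for a further 3 h. Hoechst-stained; spinning-disk confocal imaging scored loss of probe foci.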

[3] = molecular target: T1, Lethal(3)malignant brain tumor-like protein 3 (Homo sapiens); test: Displacement of mero76-UNC1215 from GFP-L3MBTL3 (unknown origin) expressed in HEK293 cells at 5 uM after 3 hrs by immunofluorescence assay; type: cell-based; outline: as §1
[4] = molecular target: T2, Muscarinic acetylcholine receptor M1 (Homo sapiens, UniProt P11229); test: Antagonist activity at muscarinic M1 receptor (unknown origin) expressed in HEK293T cells assessed as inhibition of UNC1679 calcium mobilization; type: functional, cell-based, HEK-293T
T2 sequence (P11229 whole entry): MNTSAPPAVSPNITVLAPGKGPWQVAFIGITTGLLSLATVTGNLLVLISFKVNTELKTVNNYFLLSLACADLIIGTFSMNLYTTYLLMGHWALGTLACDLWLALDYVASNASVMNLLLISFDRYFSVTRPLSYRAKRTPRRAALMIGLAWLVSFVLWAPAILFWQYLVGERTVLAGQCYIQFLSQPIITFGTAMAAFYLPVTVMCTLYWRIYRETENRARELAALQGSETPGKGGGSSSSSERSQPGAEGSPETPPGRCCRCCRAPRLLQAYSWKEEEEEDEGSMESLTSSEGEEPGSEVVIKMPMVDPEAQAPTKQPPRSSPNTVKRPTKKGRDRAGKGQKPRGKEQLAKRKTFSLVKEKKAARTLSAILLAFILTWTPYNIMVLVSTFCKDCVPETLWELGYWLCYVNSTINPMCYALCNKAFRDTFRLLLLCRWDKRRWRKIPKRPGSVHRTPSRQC

HEK-293T = test: Cytotoxicity against HEK293T/17 cells assessed as cell viability up to 100 uM after 24 hrs by CellTiter-Glo luminescence assay; type: cell-based; settings: human
Outline: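 Cell viability by CellTiter-Glo luminescence, compound tested up to 100 μM.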

[5] = molecular target: T3, Muscarinic acetylcholine receptor M1 (Homo sapiens) (UniProt P11229); test: Antagonist activity at muscarinic M1 receptor (unknown origin) expressed in HEK293T cells assessed as inhibition of UNC1679 calcium mobilization at 30 uM; type: functional, cell-based; settings: HEK-293T
T3 sequence (whole entry): T2 sequence (P11229 whole entry)
Outline: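 Test compound assayed for M1 antagonism at one concentration, 30 μM, scored as percent inhibition.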

inhibition [5] [%]	Compound	Activity [1]	Activity [2]	Activity [3]	IC50 [4] [µM]	Activity (HEK-293T)
	CCN1Cc2ccc(NC(=O)c3ccc(C(=O)N4CCC(C5CCCN5)CC4)c(Nc4ccccc4)c3)cc2C1 (configuration not stated)	Active	Active	Active		
	O=C(c1ccc(C(=O)N2CCC(N3CCCC3)CC2)c(Nc2ccccc2)c1)N1CCC(N2CCCC2)CC1	Active	Active		3.5	Non-toxic
	O=C(c1ccc(C(=O)N2CCC(N3CCCCC3)CC2)cc1)N1CCC(N2CCCCC2)CC1	inactive				
< 20	CCN1Cc2ccc(NC(=O)c3ccc(C(=O)N4CCC(C5CCCN5)CC4)cc3)cc2C1 (configuration not stated)		Active	Active		Non-toxic

Source: ChEMBL document CHEMBL2424619, “Small-molecule ligands of methyl-lysine binding proteins: optimization of selectivity for L3MBTL3” (J Med Chem, 2013)
